Published values gathered from unrelated publications.
Values after ≈ are worked out from the molar mass of the structure shown.

Compound | target or system | assay | system | setting | endpoint | result
Cc1cc(CC2CCCCC2)n(O)c(=O)c1 | Cryptococcus gattii | microbial growth | – | – | MIC80 | 1.7 µM (≈ 0.376 µg/mL)
COc1cc(Cc2cnc(N)nc2N)cc(OC)c1OC | Shigella dysenteriae | microbial growth, broth dilution | – | 24 h | MIC | 16 µg/mL
CC(C)C[C@H](NC(=O)OCc1ccccc1)C(=O)N[C@@H](Cc1c[nH]c2ccccc12)C(=O)N[C@@H](CC(C)C)C(=O)C(=O)Nc1ccccc1 | RPMI-8226 | cell growth or viability, MTS | – | 72 h | IC50 | 313 nM
CO/N=C(\C(=O)N[C@@H]1C(=O)N2C(C(=O)O)=C(CSC(=O)c3ccco3)CS[C@H]12)c1csc(N)n1 | Salmonella enterica | microbial growth | CHOLERAESUIS | 20 h, pH 5.5 | MIC | 1 µg/mL
COc1ccccc1Cc1cc(C)cc(=O)n1O | Cryptococcus gattii | microbial growth | – | – | MIC80 | 1.5 µM (≈ 0.368 µg/mL)
CC1=NN(CNc2ccc(O)cc2)C(=O)C1=NNn1c(-c2ccccc2)nc2ccccc2c1=O | Salmonella enterica | microbial growth, broth dilution | PARATYPHI | 24 h | MIC | 107 µM
COc1cccc(Cc2cc(C)cc(=O)n2O)c1 | Cryptococcus gattii | microbial growth | – | – | MIC80 | 2.3 µM (≈ 0.564 µg/mL)
C=C(C)[C@H]1Cc2c(ccc3c2O[C@@H]2COc4cc(OC)c(OC)cc4[C@@H]2C3=O)O1 | ReNcell VM | cell growth or viability, imaging | – | 24 h | IC50 | ~280 nM
CC(/C=C/C(O)=C1/C(=O)CNC1=O)=C\[C@@H](C)[C@H]1O[C@@]2(C)O[C@H](C(=O)[C@@H]3O[C@@]32C)[C@@H]1C | Bacillus cereus | microbial growth | – | – | MIC | 6.25 µM
CCn1cc(C(=O)O)c(=O)c2ccc(C)nc21 | Salmonella enterica | microbial growth | CHOLERAESUIS | 20 h, pH 5.5 | MIC | 1 µg/mL
NC[C@H]1O[C@H](O[C@H]2[C@H](O)[C@@H](O[C@H]3O[C@H](CO)[C@@H](O)[C@H](N)[C@H]3O)[C@H](N)C[C@@H]2N)[C@H](N)C[C@@H]1O | Bacillus cereus | microbial growth | ATCC11778 | – | MIC | 18.8 µg/mL
CCC1(c2ccc(N)cc2)CCC(=O)NC1=O (centres unmarked) | IOSE-144 | cell growth or viability, CCK-8 | – | 48 h | IC50 | > 50000 nM
CC(C)C[C@H](NC(=O)OCc1ccccc1)C(=O)N[C@@H](CC(C)C)C(=O)N[C@@H](CC(C)C)C(=O)C(=O)Nc1cccc2c1CCC2 | RPMI-8226 | cell growth or viability, MTS | – | 72 h | IC50 | 65.9 nM
CCCCCCCCCCCC(=O)OC[C@H]1O[C@@H](n2cc(C)c(=O)[nH]c2=O)C[C@@H]1OC(=O)c1ccc(C(C)(C)C)cc1 | Bacillus cereus | microbial killing, broth dilution | – | – | MBC | 8 µg/mL (≈ 13.7 µM)
O=c1[nH]cc(F)c(=O)[nH]1 | Shigella dysenteriae | microbial growth, broth dilution | – | 24 h | MIC | 4 µg/mL
CC1=NN(CNC(=O)c2ccccn2)C(=O)C1=NNn1c(-c2ccccc2)nc2ccccc2c1=O | Salmonella enterica | microbial growth, broth dilution | PARATYPHI | 24 h | MIC | 104 µM
CS(=O)(=O)c1ccc([C@@H](O)[C@@H](CF)NC(=O)C(Cl)Cl)cc1 | Salmonella enterica | microbial growth | CHOLERAESUIS | 20 h, pH 5.5 | MIC | 4 µg/mL
CC1=NN(CNc2ccccn2)C(=O)C1=NNn1c(-c2ccccc2)nc2ccccc2c1=O | Salmonella enterica | microbial growth, broth dilution | PARATYPHI | 24 h | MIC | 55.2 µM
CC[C@H]1OC(=O)[C@H](C)[C@@H](O[C@H]2C[C@@](C)(OC)[C@@H](O)[C@H](C)O2)[C@H](C)[C@@H](O[C@@H]2O[C@H](C)C[C@H](N(C)C)[C@H]2O)[C@](C)(O)C[C@@H](C)C(=O)[C@H](C)[C@@H](O)[C@]1(C)O | Bacillus cereus | microbial growth | – | – | MIC | 3.13 µM
CC(=O)c1cccc(NC(=O)C(=O)[C@H](CC(C)C)NC(=O)[C@H](CC(C)C)NC(=O)[C@H](CC(C)C)NC(=O)OCc2ccccc2)c1 | RPMI-8226 | cell growth or viability, MTS | – | 72 h | IC50 | 48.7 nM
Cc1cc(Cc2ccccc2)n(O)c(=O)c1 | Cryptococcus gattii | microbial growth | – | – | MIC80 | 1.7 µM (≈ 0.366 µg/mL)
CO/N=C(\C(=O)N[C@@H]1C(=O)N2C(C(=O)O)=C(CSc3nc(=O)c(=O)[nH]n3C)CS[C@H]12)c1csc(N)n1 | Salmonella enterica | microbial growth | CHOLERAESUIS | 20 h, pH 7 | MIC | 0.0625 µg/mL
CCCCCCCCCCCC(=O)OC[C@H]1O[C@@H](n2cc(C)c(=O)[nH]c2=O)C[C@@H]1O | Bacillus cereus | microbial growth, broth dilution | – | – | MIC | 4 µg/mL
